# Experimental data from different studies.
# Target: Casein kinase I isoform gamma-1 (CSNK1G1, Homo sapiens, UniProt Q9HCP0)
Structure (SMILES),effect on,mode,technique,tested at,measurement,result
C[C@H]1CC[C@H](n2c3cnccc3c3cnc(Nc4ccc5c(n4)CCN(C(=O)CO)C5)nc32)CC1,cell-free assay,,,1 µM,remaining signal,100%
CO[C@@H]1[C@H](N(C)C(=O)c2ccccc2)C[C@H]2O[C@]1(C)n1c3ccccc3c3c4c(c5c6ccccc6n2c5c31)C(=O)NC4,enzyme activity,inhibitor,,1 µM,inhibition,0%
Cc1cc(O)c(-c2ccc([C@@H](C)CN(C)C)cc2)c2c1[nH]c(=O)c1sccc12,enzyme activity,inhibitor,,0.1 µM,inhibition,-2.19%
CCCCC(=O)Nc1ccc(-c2ccc3ncn(CCC)c(=O)c3c2)cn1,binding,,competition with immobilised ligand,0.5 µM,remaining binding,100%
CN1CCN(C(=O)c2ccc(NC(=O)Nc3ccc(N(C)c4ccnc(Nc5ccc(CS(C)(=O)=O)cc5)n4)cc3)cc2)CC1,binding,,,1 µM,remaining binding,100%
C#Cc1cc(-c2cc(Nc3nc(N[C@@H](C)c4ccc(F)cn4)ncc3Cl)n[nH]2)ccc1C=O,enzyme activity,inhibitor,,0.2 µM,inhibition,4.78%
C=CC(=O)N1CCC[C@@H](n2nc(-c3ccc(Oc4ccccc4)cc3)c3c(N)ncnc32)C1,enzyme activity,inhibitor,,1 µM,inhibition,7%
CC(C)S(=O)(=O)c1ccc2nccc(Nc3ccc4sc(C5CCCC5)nc4c3)c2c1,enzyme activity,inhibitor,,1 µM,activity vs control,96%
C1=C/COCc2cc(ccc2OCCN2CCCC2)Nc2nccc(n2)-c2cccc(c2)COC/1,cell-free assay,,,0.1 µM,remaining signal,72%
